Experimental data from ChEMBL document CHEMBL1129310, “(Aminoalkyl)indole isothiocyanates as potential electrophilic affinity ligands for the brain cannabinoid receptor” (J Med Chem, 1996).

The compounds below were run against T1, Cannabinoid receptor 1 (Rattus norvegicus, UniProt P20272) (assay: Binding affinity against brain Cannabinoid receptor 1 using [3H]CP-55940 as radioligand at 1.1 nM concentration).
T1 sequence (P20272 whole entry): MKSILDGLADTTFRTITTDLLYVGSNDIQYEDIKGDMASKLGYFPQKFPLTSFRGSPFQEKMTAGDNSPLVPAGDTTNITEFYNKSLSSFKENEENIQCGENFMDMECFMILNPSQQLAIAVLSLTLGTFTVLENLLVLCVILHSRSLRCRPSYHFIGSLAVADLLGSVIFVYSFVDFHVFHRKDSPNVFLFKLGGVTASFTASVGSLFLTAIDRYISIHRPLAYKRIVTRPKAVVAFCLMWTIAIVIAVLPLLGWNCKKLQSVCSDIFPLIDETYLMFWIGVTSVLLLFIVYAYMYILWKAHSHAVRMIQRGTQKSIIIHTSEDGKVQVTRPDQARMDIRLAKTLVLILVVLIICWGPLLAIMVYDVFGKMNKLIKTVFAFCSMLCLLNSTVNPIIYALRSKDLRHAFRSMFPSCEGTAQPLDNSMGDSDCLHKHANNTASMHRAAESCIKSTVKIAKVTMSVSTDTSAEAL
In the case of `Cc1c(C(=O)c2ccc(N=C=S)c3ccccc23)c2ccccc2n1CCN1CCOCC1`, the IC50 is reported as 690 nM.

Each compound was assayed against T1, Cannabinoid receptor 1 (assay: Binding affinity against brain cannabinoid receptor 1 using [3H]CP-55940 as radioligand at 0.25 nM concentration).
Summary of the method: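 Rat brain P2 membranes (30 µg protein) were suspended in 20 mM potassium diethylmalonate pH 7.5 with 2.25 mM MgCl2 and 0.025% β-cyclodextrin, then incubated with [3H]CP-55940 for 1 h at 30 °C. Compounds came from DMSO stocks diluted through β-cyclodextrin. The reaction was stopped with BSA and glass-fibre filtration. Nonspecific binding was defined with 0.1 µM desacetyllevonantradol. Displacement curves were fitted by nonlinear regression, triplicate points.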
`O=C(c1cccc2ccccc12)c1cn(CCN2CCOCC2)c2ccccc12` showed an IC50 of 46 nM.
In the case of `O=C(c1cccc2cc(N=C=S)ccc12)c1cn(CCN2CCOCC2)c2ccccc12`, the IC50 is reported as 530 nM.
Work on `O=C(c1ccc(N=C=S)c2ccccc12)c1cn(CCN2CCOCC2)c2ccccc12` yielded an IC50 of 440 nM.
`O=C(c1cc(N=C=S)cc2ccccc12)c1cn(CCN2CCOCC2)c2ccccc12` showed an IC50 of 920 nM.
Compound `O=C(c1cccc2ccccc12)c1cn(CCN2CCOCC2)c2cc(N=C=S)ccc12` has an IC50 of 160 nM.
